Experimental data from ChEMBL document CHEMBL4145471, “New 1,5 and 2,5-disubstituted tetrazoles-dependent activity towards surface barrier of Candida albicans” (Eur J Med Chem, 2018).

Assays:
Format in all cases: functional
Candida albicans [1] = assay: Antifungal activity against Candida albicans ATCC 90028 at 0.25 ug/ml after 18 hrs relative to control
Summary of the method: (§1)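 Fluconazole (water stock, diluted in RPMI 1640) tested by CLSI M27-A3 broth microdilution against C. albicans ATCC 90028. Inoculum 1.8×10^3 cells/mL in RPMI 1640 buffered with MOPS, pH 7.0. Incubation at 35°C without agitation, read at 18 and 48 h. Growth by OD405 and visually; inhibition % calculated against solvent growth-control wells after subtracting sterility-control wells.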

Candida albicans [2] = assay: Antifungal activity against Candida albicans ATCC 90028 at 8 ug/ml after 18 hrs relative to control
Summary of the method: (§2)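 Planktonic broth microdilution per M27-A3 in MOPS-buffered RPMI 1640 (pH 7.0), final inoculum 1.8×10^3 cells/mL, compounds 0.0313–16 µg/mL from 1600 µg/mL stocks in ethanol or DMSO. Incubated at 35°C without agitation; OD405 read at 18 and 48 h. % inhibition was derived from test, sterility (no inoculum) and solvent growth-control wells. Amphotericin B at 0.5 µg/mL served as the 100% control.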

Candida albicans [3] = assay: Antifungal activity against Candida albicans ATCC 90028 at 1 ug/ml after 18 hrs relative to control; summary of the method: as §2
Candida albicans [4] = assay: Antifungal activity against Candida albicans ATCC 90028 at 2 ug/ml after 18 hrs relative to control; summary of the method: as §2
Candida albicans [5] = assay: Antifungal activity against Candida albicans ATCC 90028 at 16 ug/ml after 18 hrs relative to control; summary of the method: as §2
Candida albicans [6] = assay: Antifungal activity against Candida albicans ATCC 90028 at 16 ug/ml after 48 hrs relative to control; summary of the method: as §2
Candida albicans [7] = assay: Antifungal activity against Candida albicans ATCC 90028 at 0.0313 ug/ml after 48 hrs relative to control
Candida albicans [8] = assay: Antifungal activity against Candida albicans ATCC 90028 at 4 ug/ml after 18 hrs relative to control; summary of the method: as §2
Candida albicans [9] = assay: Antifungal activity against Candida albicans ATCC 90028 at 0.0625 ug/ml after 48 hrs relative to control; summary of the method: as §2
Candida albicans [10] = assay: Antifungal activity against Candida albicans ATCC 90028 at 0.0313 ug/ml after 18 hrs relative to control
Candida albicans [11] = assay: Fungicidal activity against Candida albicans ATCC 90028 at 16 ug/ml after 48 hrs by M27-A3 microdilution method
Summary of the method: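 After 48 h at 35°C in M27-A3 microdilution plates (compound at 16 µg/mL), 50 µL aliquots from treated and solvent-control wells were diluted 10^4 in PBS and plated on drug-free Sabouraud dextrose agar, then incubated 48 h at 35°C. Reduction R = lg CFU/mL control − lg CFU/mL treated; R ≥ 3 defined as fungicidal.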

Candida albicans [12] = assay: Antifungal activity against Candida albicans ATCC 90028 at 8 ug/ml after 48 hrs relative to control; summary of the method: as §2
Candida albicans [13] = assay: Antifungal activity against Candida albicans ATCC 90028 at 0.5 ug/ml after 48 hrs relative to control; summary of the method: as §2
Candida albicans [14] = assay: Antifungal activity against Candida albicans ATCC 90028 at 0.0625 ug/ml after 18 hrs relative to control
Candida albicans [15] = assay: Antifungal activity against Candida albicans ATCC 90028 at 0.5 ug/ml after 18 hrs relative to control; summary of the method: as §2
Candida albicans [16] = assay: Antifungal activity against Candida albicans ATCC 90028 at 2 ug/ml after 48 hrs relative to control; summary of the method: as §2
Candida albicans [17] = assay: Antifungal activity against Candida albicans ATCC 90028 at 0.125 ug/ml after 48 hrs relative to control; summary of the method: as §2
Candida albicans [18] = assay: Antifungal activity against Candida albicans ATCC 90028 at 1 ug/ml after 48 hrs relative to control; summary of the method: as §2
Candida albicans [19] = assay: Antifungal activity against Candida albicans ATCC 90028 at 0.25 ug/ml after 48 hrs relative to control; summary of the method: as §1
Candida albicans [20] = assay: Antifungal activity against Candida albicans ATCC 90028 at 0.125 ug/ml after 18 hrs relative to control; summary of the method: as §2
Candida albicans [21] = assay: Antifungal activity against Candida albicans ATCC 90028 at 4 ug/ml after 48 hrs relative to control; summary of the method: as §2

SMILES | Activity (Candida albicans [1]) [%] | Activity (Candida albicans [2]) [%] | Activity (Candida albicans [3]) [%] | Activity (Candida albicans [4]) [%] | Activity (Candida albicans [5]) [%] | Activity (Candida albicans [6]) [%] | Activity (Candida albicans [7]) [%] | Activity (Candida albicans [8]) [%] | Activity (Candida albicans [9]) [%] | Activity (Candida albicans [10]) [%] | Activity (Candida albicans [11]) [log10CFU/ml] | Activity (Candida albicans [12]) [%] | Activity (Candida albicans [13]) [%] | Activity (Candida albicans [14]) [%] | Activity (Candida albicans [15]) [%] | Activity (Candida albicans [16]) [%] | Activity (Candida albicans [17]) [%] | Activity (Candida albicans [18]) [%] | Activity (Candida albicans [19]) [%] | Activity (Candida albicans [20]) [%] | also measured
c1ccc(-c2nnn(CCCN3CCOCC3)n2)cc1 | 99.96 | 99.94 | 80.42 | 85.92 | 97.02 | 99.31 | 98.98 | 99.64 | 99.55 | 94.63 | -0.34 | 98.82 | 99.59 | 99.93 | 99.52 | 98.84 | 97.95 | 98.87 | 99.13 | 99.81 | Activity (Candida albicans [21]): 99.15%
Cc1ccc(-c2nnn(CCCCl)n2)cc1 | 99.45 | 99.06 | 99.6 | 98.39 | 98.46 | 98.26 | 98.94 | 99.63 | 99.12 | 98.95 | 0.65 | 99.08 | 98.95 | 99.06 | 97.59 | 98.87 | 98.92 | 98.65 | 98.79 | 98.66 | Activity (Candida albicans [21]): 98.84%
ClCCCn1nnnc1-c1ccccc1 | 94.68 | 98.57 | 96.69 | 95.82 | 98.95 | 99.05 | 99.02 | 98.66 | 99.12 | 99.65 | -0.18 | 98.81 | 98.82 | 99.45 | 97.53 | 97.23 | 99.16 | 98.8 | 98.19 | 98.12 | Activity (Candida albicans [21]): 98.9%
CCOC(=O)CCn1nnnc1-c1ccc(C)cc1 | 95.87 | 98.51 | 98.46 | 89.93 | 98.97 | 98.82 | 99.34 | 99.94 | 99.11 | 99.74 | -0.54 | 98.86 | 99.08 | 99.59 | 98.88 | 97.05 | 98.94 | 99.04 | 98.72 | 99.61 | Activity (Candida albicans [21]): 99.01%
CCOC(=O)CCn1nnc(-c2ccccc2Cl)n1 | 99.86 | 99.23 | 99.38 | 99.98 | 100 | 98.83 | 99.27 | 100 | 98.78 | 97.51 | 0.19 | 98.84 | 98.84 | 99.86 | 96.86 | 99.41 | 98.82 | 98.86 | 99.09 | 99.97 | Activity (Candida albicans [21]): 99.05%
ClCCCn1nnc(-c2ccccc2Cl)n1 | 99.95 | 98.9 | 98.99 | 95 | 94.16 | 98.34 | 99.17 | 99.32 | 99.03 | 99.97 | 0.51 | 99.05 | 98.89 | 98.61 | 98.9 | 98.6 | 99.13 | 98.69 | 98.96 | 99.62 | Activity (Candida albicans [21]): 98.5%
